Data on 5 molecules can be found in ChEMBL document CHEMBL3352184, “6-Deoxy-13-hydroxy-8,11-dione-dihydrogranaticin B, an intermediate in granaticin biosynthesis, from Streptomyces sp. CPCC 200532” (J Nat Prod, 2014).

Active and inactive are the calls of the source. The rule behind the calls is not given here.

One may read the IC50 as the concentration needed to halve the response being measured. A lower IC50 goes with greater potency in that assay.

One experiment has as its system A549. Description: Cytotoxicity against human A549 cells by MTT assay. Format: functional, cell-based.
Conditions: not given
A digest of the protocol:
(§1)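 MTT read-out on cancer cell lines exposed to a series of concentrations per compound (ranges spanning roughly 0.6–372.1 μM); compounds dissolved in DMSO, final DMSO 0.1%.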
Molecule `C[C@@H]1O[C@@H](CC(=O)O)Cc2cc3c(c(O)c21)C(=O)C1=C(C3=O)[C@H]2C[C@@H](O)[C@@]1(O)[C@@H](C)O2` gave an IC50 of 197 µM.

`C[C@@H]1O[C@H]2CC(=O)O[C@H]2C2=C1C(=O)c1c(O)c3c(c(O)c1C2=O)[C@H]1C[C@@H](O[C@H]2CC[C@H](O)[C@H](C)O2)[C@@]3(O)[C@@H](C)O1` [GRANATICIN B] showed an IC50 of 1.9 µM.

Take `C[C@@H]1O[C@H]2CC(=O)O[C@H]2C2=C1C(=O)c1c(O)c3c(c(O)c1C2=O)[C@H]1C[C@@H](O)[C@]3(O)[C@@H](C)O1`: the midpoint of inhibition, the IC50, lay at 1.3 µM.

With `C[C@@H]1O[C@@H](CC(=O)O)Cc2cc3c(c(O)c21)C(=O)C1=C(C3=O)[C@H]2C[C@@H](O[C@H]3CC[C@H](O)[C@H](C)O3)[C@@]1(O)[C@@H](C)O2`, the midpoint of inhibition, the IC50, lay at 37.6 µM.

Tested on in the next experiment: not listed separately
Put plainly: Cytotoxicity against human HCT116 cells by MTT assay. Format: functional, cell-based. The note with it: HCT-116. The gist of the method: as §1
On the technique in general: Formazan colour is commonly taken as a measure of viable cells.
For `C[C@@H]1O[C@@H](CC(=O)O)Cc2cc3c(c(O)c21)C(=O)C1=C(C3=O)[C@H]2C[C@@H](O)[C@@]1(O)[C@@H](C)O2`, the IC50 is 179 µM.

As to `C[C@@H]1O[C@H]2CC(=O)O[C@H]2C2=C1C(=O)c1c(O)c3c(c(O)c1C2=O)[C@H]1C[C@@H](O[C@H]2CC[C@H](O)[C@H](C)O2)[C@@]3(O)[C@@H](C)O1` [GRANATICIN B], the IC50 amounted to 14.8 µM.

As for `C[C@@H]1O[C@H]2CC(=O)O[C@H]2C2=C1C(=O)c1c(O)c3c(c(O)c1C2=O)[C@H]1C[C@@H](O)[C@]3(O)[C@@H](C)O1`, the midpoint of inhibition, the IC50, lay at 11 µM.

For the molecule `C[C@@H]1O[C@@H](CC(=O)O)Cc2cc3c(c(O)c21)C(=O)C1=C(C3=O)[C@H]2C[C@@H](O[C@H]3CC[C@H](O)[C@H](C)O3)[C@@]1(O)[C@@H](C)O2`, the half-inhibitory concentration (IC50) is 13.1 µM.

A further experiment concerns HeLa. Put plainly: Cytotoxicity against human HeLa cells by MTT assay. The format is functional, cell-based.
Conditions: not given
The gist of the method: as §1
The molecule `C[C@@H]1O[C@@H](CC(=O)O)Cc2cc3c(c(O)c21)C(=O)C1=C(C3=O)[C@H]2C[C@@H](O)[C@@]1(O)[C@@H](C)O2` returned an IC50 of 297 µM.

`C[C@@H]1O[C@H]2CC(=O)O[C@H]2C2=C1C(=O)c1c(O)c3c(c(O)c1C2=O)[C@H]1C[C@@H](O[C@H]2CC[C@H](O)[C@H](C)O2)[C@@]3(O)[C@@H](C)O1` [GRANATICIN B] registered a half-maximal inhibitory concentration (IC50) of 1.6 µM.

As to `C[C@@H]1O[C@H]2CC(=O)O[C@H]2C2=C1C(=O)c1c(O)c3c(c(O)c1C2=O)[C@H]1C[C@@H](O)[C@]3(O)[C@@H](C)O1`, the IC50 is 0.7 µM.

Molecule `C[C@@H]1O[C@@H](CC(=O)O)Cc2cc3c(c(O)c21)C(=O)C1=C(C3=O)[C@H]2C[C@@H](O[C@H]3CC[C@H](O)[C@H](C)O3)[C@@]1(O)[C@@H](C)O2` gave a half-maximal inhibitory concentration (IC50) of 20.2 µM.

In a further experiment the test system is HepG2. Description: Cytotoxicity against human HepG2 cells by MTT assay.
Conditions: not given
Format: functional, cell-based. The gist of the method: as §1
With `C[C@@H]1O[C@@H](CC(=O)O)Cc2cc3c(c(O)c21)C(=O)C1=C(C3=O)[C@H]2C[C@@H](O)[C@@]1(O)[C@@H](C)O2`, the midpoint of inhibition, the IC50, lay at 148 µM.

Regarding `C[C@@H]1O[C@H]2CC(=O)O[C@H]2C2=C1C(=O)c1c(O)c3c(c(O)c1C2=O)[C@H]1C[C@@H](O[C@H]2CC[C@H](O)[C@H](C)O2)[C@@]3(O)[C@@H](C)O1` [GRANATICIN B], the half-inhibitory concentration (IC50) is 5.8 µM.

`C[C@@H]1O[C@H]2CC(=O)O[C@H]2C2=C1C(=O)c1c(O)c3c(c(O)c1C2=O)[C@H]1C[C@@H](O)[C@]3(O)[C@@H](C)O1` displayed an IC50 of 6.6 µM.

Molecule `C[C@@H]1O[C@@H](CC(=O)O)Cc2cc3c(c(O)c21)C(=O)C1=C(C3=O)[C@H]2C[C@@H](O[C@H]3CC[C@H](O)[C@H](C)O3)[C@@]1(O)[C@@H](C)O2` gave an IC50 of 18.8 µM.

A further experiment has as its system Bacillus subtilis. Description: Antibacterial activity against Bacillus subtilis CMCC 63501 after 16 to 18 hrs by filter paper disk assay. The format is functional, organism-based.
Conditions: not given
As to `C[C@@H]1O[C@H]2CC(=O)O[C@H]2C2=C1C(=O)c1c(O)c3c(c(O)c1C2=O)[C@H]1C[C@@H](O[C@H]2CC[C@H](O)[C@H](C)O2)[C@@]3(O)[C@@H](C)O1` [GRANATICIN B], the outcome was Active.

On to `C[C@@H]1O[C@@H](CC(=O)O)CC2=C1C(=O)c1c(O)c3c(c(O)c1C2=O)[C@H]1C[C@@H](O[C@H]2CC[C@H](O)[C@H](C)O2)[C@@]3(O)[C@@H](C)O1`, for which the outcome was Active.
